pIC50, pKi: −log10 of the molar value. The source made the active and inactive calls. The rule behind the calls is not given here.
Tests used:
Haemophilus influenzae [1] = assay: Growth inhibition of Haemophilus influenzae R2866 up to 100 uM incubated for 1 hr followed by drug removal and re-plating of colonies for 24 hrs by bacterial viable count method; assay type: organism-based; settings: in vivo
How it was run: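 H. influenzae R2866 was grown overnight in supplemented BHI at 37 °C, 180 rpm, then diluted to OD590 0.7. Cells were exposed 1 h at 37 °C to compound (0-200 µM; final DMSO 10%) or DMSO. They were centrifuged, washed twice with sBHI, serially diluted and plated on chocolate agar (24 h, 37 °C, 5% CO2) for viable counts. Triplicate, mean; unpaired t-test.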

LgtC [2] = target: T1, LgtC (Neisseria meningitidis, UniProt Q93EK7); assay: (§1) Inhibition of recombinant Neisseria meningitidis glycosyltransferase LgtC using UDP-Gal/lactose as substrate preincubated for 20 mins with UDP-Gal followed by lactose addition measured after 20 mins in presence of MnCl2 by malachite green dye based colorimetric assay
T1 sequence (Q93EK7 whole entry): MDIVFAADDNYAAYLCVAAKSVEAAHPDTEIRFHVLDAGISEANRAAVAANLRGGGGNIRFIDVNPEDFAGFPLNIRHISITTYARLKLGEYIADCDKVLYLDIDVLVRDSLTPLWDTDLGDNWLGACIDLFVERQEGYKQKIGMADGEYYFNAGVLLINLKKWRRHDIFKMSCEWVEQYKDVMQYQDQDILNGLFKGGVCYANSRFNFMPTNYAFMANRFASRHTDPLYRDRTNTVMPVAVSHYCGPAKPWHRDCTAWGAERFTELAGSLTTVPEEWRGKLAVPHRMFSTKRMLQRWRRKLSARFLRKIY
How it was run: (§2)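 Dose-response with DTT-activated recombinant N. meningitidis LgtC at 20-50% donor turnover. Pre-incubation was 20 min at 30 °C with inhibitor (0.1-50 up to 0.1-250 µM, 10% DMSO), UDP-Gal 28 µM, MnCl2 5 mM, CIP 10 U/mL, CEL 1 mg/mL and Triton 0.01% in 13 mM HEPES pH 7.0. Lactose 2 mM was then added for 20 min at 30 °C. Malachite Green A620 read-out; triplicate, mean ± SD.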

LgtC [3] = target: T1, LgtC; assay: as §1, with “for 30” for “for 20”, “MnCl2 and calf intestinal phosphatase” for “MnCl2”, “based enzyme-coupled” for “based”, “assay relative to control” for “assay”
How it was run: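 IC50 set-up using DTT-activated recombinant N. meningitidis LgtC at 20-50% donor turnover. Enzyme was pre-incubated 30 min at 30 °C with inhibitor (0.1-100 or 0.1-50 µM, 10% DMSO), UDP-Gal 28 µM, MnCl2 5 mM, CIP 10 U/mL, CEL 1 mg/mL and Triton 0.01% in 13 mM HEPES pH 7.0. Lactose 2 mM was added for 20 min at 30 °C, then read by Malachite Green phosphate detection at 620 nm.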

Haemophilus influenzae [4] = assay: Potentiation of human serum-induced killing of Haemophilus influenzae R2866 at 100 uM in presence of 30% v/v human serum pre-incubated for 1 hr followed by drug removal and re-plating of colonies for 24 hrs by bacterial viable count method; assay type: functional, organism-based
How it was run: (§3)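 Overnight R2866 sBHI culture, diluted to OD590 0.7, was exposed 1 h at 37 °C to 30% v/v normal human serum plus inhibitor (50 or 100 µM); the control received 30% serum alone. Serum and compound were removed by centrifugation and two sBHI washes. Cells were serially diluted and plated on chocolate agar (24 h, 37 °C, 5% CO2) for viable counts. Triplicate, mean.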

[5] = target: T2, LgtC (Neisseria meningitidis) (UniProt Q93EK7); assay: Inhibition of recombinant Neisseria meningitidis glycosyltransferase LgtC assessed as ratio of Kinact/Ki using UDP-Gal/lactose as substrate preincubated for 20 mins with UDP-Gal followed by lactose addition measured after 20 mins in presence of MnCl2
T2 sequence (whole entry): T1 sequence (Q93EK7 whole entry)
How it was run: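 Kinetic parameters from LgtC activity at ranges of inhibitor (0-50 up to 0-250 µM) after 0, 5, 10 and 20 min pre-incubation. Activity, as % of DMSO control, was plotted against pre-incubation time and fitted exponentially to give Kobs. Kobs was then fitted against [I] with the hyperbolic equation to obtain kinact and Ki. Triplicate.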

Haemophilus influenzae [6] = assay: Toxicity against Haemophilus influenzae R2866; assay type: organism-based; settings: in vivo
[7] = target: T2, LgtC (Neisseria meningitidis); assay: (§4) Inhibition of recombinant Neisseria meningitidis glycosyltransferase LgtC using UDP-Gal/lactose as substrate preincubated for 20 mins with UDP-Gal followed by lactose addition measured after 20 mins in presence of MnCl2; how it was run: as §2
LgtC [8] = target: T1, LgtC; assay: as §4; how it was run: as §2
[9] = target: T2, LgtC (Neisseria meningitidis); assay: (§5) Inhibition of recombinant Neisseria meningitidis glycosyltransferase LgtC using UDP-Gal/lactose as substrate at 25 uM preincubated for 30 mins with UDP-Gal followed by lactose addition measured after 20 mins in presence of MnCl2 and calf intestinal phosphatase by malachite green dye based enzyme-coupled colorimetric assay relative to control
How it was run: (§6)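 Recombinant N. meningitidis LgtC, activated with 10 mM DTT (1:1, 30 min, 30 °C) and set to 20-50% UDP-Gal turnover. It was pre-incubated 30 min at 30 °C with 25 or 50 µM inhibitor in 13 mM HEPES pH 7.0 containing UDP-Gal 28 µM, MnCl2 5 mM, CIP 10 U/mL, CEL 1 mg/mL, Triton 0.01% and 10% DMSO. Lactose 2 mM was then added for 20 min at 30 °C. Malachite Green read at A620; activity taken against a DMSO control.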

[10] = target: T2, LgtC (Neisseria meningitidis); assay: as §5, with “50” for “25”; how it was run: as §6
Haemophilus influenzae [11] = assay: Potentiation of human serum-induced killing of Haemophilus influenzae R2866 at 50 uM in presence of 30% v/v human serum pre-incubated for 1 hr followed by drug removal and re-plating of colonies for 24 hrs by bacterial viable count method; assay type: functional, organism-based; how it was run: as §3

SMILES | pIC50 (LgtC [2]) | pIC50 (LgtC [3]) | Ratio [5] [M⁻¹ s⁻¹] | Kinact [7] [s⁻¹] | pKi (LgtC [8]) | inhibition [9] [%] | inhibition [10] [%] | further results
O=C1/C(=C\c2cccc(OCc3ccccc3)c2)C(C(F)(F)F)=NN1c1ccccc1 | 4.42 | 4.74 | 36 | 0.0018 | 4.30 |  |  | growth inhibition (GI) (Haemophilus influenzae [1]): Non-Toxic; Activity (Haemophilus influenzae [4]): inactive; growth inhibition (GI) (Haemophilus influenzae [6]): Toxic
COc1ccc(/C=C2\C(=O)N(Cc3ccccc3)N=C2C(F)(F)F)cc1Br |  | 4.92 |  |  |  |  |  | 
COc1ccc(/C=C2\C(=O)N(c3ccccc3)N=C2C)cc1Br |  | < 4.30 |  |  |  | 33 | 43 | 
O=C1/C(=C\c2cccc(Cl)c2)C(C(F)(F)F)=NN1c1ccccc1 | 4.19 |  | 18 | 0.0016 | 4.06 |  |  | 
COc1ccc(/C=C2\C(=O)N(c3cccc(C(=O)O)c3)N=C2C(F)(F)F)cc1Br |  | 5.52 |  |  |  |  |  | 
CCOC(=O)CC1=NN(c2ccccc2)C(=O)/C1=C\c1ccc(OC)c(Br)c1 |  |  |  |  |  | 32 | 67 | 
CCOC(=O)C1=NN(c2ccccc2)C(=O)/C1=C\c1ccc(OC)c(Br)c1 |  |  |  |  |  | 61 | 66 | 
O=C1/C(=C\c2ccc(O)cc2)C(C(F)(F)F)=NN1c1ccccc1 | 5.24 |  | 370 | 0.0025 | 5.17 |  |  | 
COc1ccc(/C=C2\C(=O)N(c3ccccc3)N=C2C(F)(F)F)cc1 | 5.05 |  | 80 | 0.0015 | 4.72 |  |  | 
COc1ccc(/C=C2\C(=O)N(c3ccccc3)N=C2C(F)(F)F)cc1Br | 5.19 | 5.51 | 163 | 0.0012 | 5.15 | 80 | 84 | growth inhibition (GI) (Haemophilus influenzae [1]): Non-Toxic; Activity (Haemophilus influenzae [11]): inactive
O=C1/C(=C\c2ccccc2)C(C(F)(F)F)=NN1c1ccccc1 | 4.20 | 4.55 | 13 | 0.002 | 3.82 |  |  | 
COc1ccc(/C=C2\C(=O)N(c3ccccc3)N=C2C(=O)O)cc1Br |  |  |  |  |  | 35 | 58 | 
COc1ccc(/C=C2\C(=O)N(c3ccccc3)N=C2C(N)=O)cc1Br |  |  |  |  |  | 31 | 39 | 
COc1ccc(/C=C2\C(=O)N(c3cccc(C(=O)NCCO)c3)N=C2C(F)(F)F)cc1Br |  | 5.37 |  |  |  |  |  | 
COc1ccc(/C=C2\C(=O)N(c3ccc(C(=O)O)cc3)N=C2C(F)(F)F)cc1Br |  | 5.54 |  |  |  |  |  | 
CCOC(=O)c1ccccc1/C=C1\C(=O)N(c2ccccc2)N=C1C(F)(F)F |  | < 4.00 |  |  |  |  |  | 
O=C1/C(=C\c2ccc(OCc3ccccc3)cc2)C(C(F)(F)F)=NN1c1ccccc1 | 5.48 |  | 238 | 0.0011 | 5.33 |  |  | 
O=C1/C(=C\c2ccc(Cl)cc2)C(C(F)(F)F)=NN1c1ccccc1 | 4.10 | 4.60 | 18 | 0.0009 | 4.31 |  |  | 
CC1=NN(c2ccccc2)C(=O)/C1=C\c1ccccc1C(F)(F)F |  |  |  |  |  |  |  | growth inhibition (GI) (Haemophilus influenzae [1]): Non-Toxic; Activity (Haemophilus influenzae [4]): inactive; growth inhibition (GI) (Haemophilus influenzae [6]): Toxic
